In the library only some 2.3% were active in any assay of this set; here they are far more common.
TRPC4 PAM = TRPC4 (mouse) allosteric potentiation; Q9QUQ5; HEK293 TRPC4beta/mu-opioid, DAMGO EC20, Fluo-4 Ca2+ flux; active compounds read high; B-score at 10 µM; hit rate 0.42% among 310,000;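 active = B-score of calcium response area above 5 SD of library B-scores, with initial fluorescence ratio within 5 SD of library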;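 note: B-score of integrated fluorescence ratio over time as area under calcium response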
Target sequence (Q9QUQ5 whole entry, looked up): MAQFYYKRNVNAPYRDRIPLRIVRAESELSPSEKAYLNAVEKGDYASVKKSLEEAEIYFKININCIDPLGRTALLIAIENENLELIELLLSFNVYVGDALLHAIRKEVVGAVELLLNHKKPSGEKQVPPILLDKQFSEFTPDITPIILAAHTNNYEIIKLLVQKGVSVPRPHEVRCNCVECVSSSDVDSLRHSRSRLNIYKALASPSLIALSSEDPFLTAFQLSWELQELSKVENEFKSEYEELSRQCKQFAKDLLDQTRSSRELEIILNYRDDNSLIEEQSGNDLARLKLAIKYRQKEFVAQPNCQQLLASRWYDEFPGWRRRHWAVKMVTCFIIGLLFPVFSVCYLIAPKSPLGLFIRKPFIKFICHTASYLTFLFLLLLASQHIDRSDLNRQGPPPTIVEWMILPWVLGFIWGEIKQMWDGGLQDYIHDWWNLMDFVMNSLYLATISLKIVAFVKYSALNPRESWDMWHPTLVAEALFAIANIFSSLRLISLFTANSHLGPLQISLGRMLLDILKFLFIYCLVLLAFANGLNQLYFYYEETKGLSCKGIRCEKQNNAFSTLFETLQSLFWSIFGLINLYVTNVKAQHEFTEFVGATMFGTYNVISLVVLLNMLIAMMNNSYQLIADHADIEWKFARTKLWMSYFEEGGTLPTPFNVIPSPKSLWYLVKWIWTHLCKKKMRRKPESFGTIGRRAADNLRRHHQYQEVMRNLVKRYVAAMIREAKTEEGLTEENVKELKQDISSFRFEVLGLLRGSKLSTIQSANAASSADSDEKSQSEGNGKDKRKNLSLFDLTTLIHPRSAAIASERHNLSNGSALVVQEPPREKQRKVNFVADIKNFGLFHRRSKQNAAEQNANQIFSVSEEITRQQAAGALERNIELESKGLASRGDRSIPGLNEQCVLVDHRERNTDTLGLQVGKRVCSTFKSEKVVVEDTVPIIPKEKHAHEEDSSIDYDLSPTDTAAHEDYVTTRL
TRPC6 activator = mouse TRPC6 channel activation. hit rate 0.13% among 310,000. HEK293-TRPC6 membrane potential dye fluorescence; active compounds read high. B-score at 10 µM. AID 2550;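 active = B-score of the integrated fluorescence ratio above library mean plus 3 SD, and starting fluorescence ratio within library mean plus 5 SD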;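 note: higher score means more depolarization so channel activation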
TRPC4 block = inhibitors of mouse TRPC4 channel | Q9QUQ5 | HEK293 TRPC4beta/mu-opioid, DAMGO-evoked Fluo4 calcium flux; active compounds read low | B-score at 10 µM | hit rate 0.39% among 300,000 | AID 2247;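 active = B-score over 3 SD under the library average, no early fluorescence shift, positive overall ratio signal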
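Assay system: TRPC4beta/mu-opioid receptor HEK293 cell line; compound dosing: single concentration per test compound; detection: Fluo4 Ca2+ flux fluorescence; evaluation: per-well B score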
TRPC4 act = activators of mouse TRPC4 channel | Q9QUQ5 | HEK293 TRPC4beta/mu-opioid, Fluo4 calcium fluorescence; active compounds read high | B-score at 10 µM | hit rate 0.49% among 310,000;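 active = B-score above 5 SD of library B-scores, and initial fluorescence ratio not above library mean plus 5 SD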;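 note: positive B-score marks a calcium rise read as TRPC4 activation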
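Assay system: HEK293 stable line with TRPC4beta plus mu-opioid receptor; schedule: 45 min room-temperature Fluo4 loading, 110 s read; technique: kinetic Fluo4 calcium fluorescence; evaluation: integrated baseline-normalised fluorescence ratio, converted to per-well B score; controls: buffer (low) and maximal DAMGO (high)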
TRPC6 inh = mouse TRPC6 channel inhibition; Q61143; HEK293-TRPC6, membrane potential dye, ACh-evoked depolarization; active compounds read low; B-score at 10 µM; hit rate 1.1% among 310,000; AID 2553;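 active = B-score under library mean minus 3 SD, initial fluorescence not abnormally high, positive integrated signal ratio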;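 note: B-score derived from integrated fluorescence ratio over the kinetic read; more negative B-score means stronger inhibition of depolarization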
HEK293 MPD ctr = checks TRPC6 modulator effects in parental HEK293 cells; shares compounds with TRPC6 inh; membrane potential dye fluorescence; hit rate 51% among 2,400; membrane potential signal change, % at 10 µM;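 active = membrane potential signal moves up or down beyond 5 SD from buffer-only wells, on both duplicate plates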
HEK293 MPD ctr 2 = parental HEK293 nonspecific activity of TRPC6 modulators, second screen. shares compounds with TRPC6 inh. membrane potential dye fluorescence; after compound, maximal acetylcholine stimulation. inhibition, % at 10 µM. hit rate 14% among 2,400. AID 488926;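 active = membrane potential signal drops by more than 5 SD from the mean control signal, in both duplicate plates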;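 note: plate controls were acetylcholine ECmax control wells for no effect and buffer only wells for full effect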
TRPC4 ctr mod = tests whether TRPC6 modulators also affect mouse TRPC4. percent change from control (negative = decrease, positive = increase), % at 10 µM. shares compounds with TRPC6 inh. HEK293 TRPC4/mu-opioid, membrane potential fluorescence. hit rate 69% among 2,400. AID 488927;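 active = membrane potential signal moved up or down beyond 5 SD of buffer control wells, in both duplicate plates, actives on both sides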;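 note: plate controls were assay buffer wells for no effect and DAMGO maximal-effect wells for full effect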
TRPC4 ctr inh 2 = second selectivity test of TRPC6 modulators against mouse TRPC4 | inhibition, % at 10 µM | HEK293 TRPC4/mu-opioid, membrane potential dye fluorescence; stimulated with maximal-effect DAMGO | hit rate 55% among 2,400 | shares compounds with TRPC6 inh;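 active = drop in membrane potential signal beyond 5 SD of the control wells in both duplicate plates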;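 note: TRPC4 counter screen for TRPC6 hits run under conditions tuned for TRPC6 not TRPC4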
TRPC6 inh conf = confirmation of mouse TRPC6 inhibitors | hit rate 43% among 3,300 | inhibition, % at 10 µM | HEK293-TRPC6, membrane potential dye, ACh-evoked depolarization | shares compounds with TRPC6 inh;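 active = fluorescence ratio falls more than 5 SD below the full-stimulation control mean, in both duplicate runs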;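 note: integrated fluorescence ratio of peak minus minimum over baseline after agonist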
TRPC6 act conf = mouse TRPC6 activator confirmation | hit rate 11% among 2,800 | HEK293-TRPC6 membrane potential dye fluorescence, FDSS | shares compounds with TRPC6 inh | AID 488961 | activation, % at 10 µM;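 active = ratio signal rise beyond 5 SD above unstimulated control wells' mean, seen in both duplicate runs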;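 note: plate controls were buffer EC0 wells for no effect and acetylcholine ECmax response for full effect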
An asterisk follows results filed as active.

Results for Cc1csc(NC(=O)CCn2c(=O)oc3ccccc32)n1 ?
TRPC4 PAM: inactive; TRPC6 activator: inactive; TRPC4 block: inactive; TRPC4 act: inactive; TRPC6 inh: inactive

What do the screens show for `COc1ccc(/C=C/c2cc(C(F)(F)F)[nH]c(=O)n2)cc1OC`?
TRPC4 PAM: inactive; TRPC6 activator: inactive; TRPC4 block: inactive; TRPC4 act: inactive; TRPC6 inh: -5.91*; HEK293 MPD ctr: -180.0%*; HEK293 MPD ctr 2: inactive; TRPC4 ctr mod: -34.5%*; TRPC4 ctr inh 2: inactive; TRPC6 inh conf: inactive; TRPC6 act conf: inactive

Results for O=c1c2ccccc2[nH]c(=S)n1CCCN1CCC(Cc2ccccc2)CC1 ?
TRPC4 PAM: inactive; TRPC6 activator: inactive; TRPC4 block: inactive; TRPC4 act: inactive; TRPC6 inh: -5.91*; HEK293 MPD ctr: inactive; HEK293 MPD ctr 2: inactive; TRPC4 ctr mod: -10.5%*; TRPC4 ctr inh 2: 79.5%*; TRPC6 inh conf: 56.5%*; TRPC6 act conf: inactive

How did [O-]/[N+](=C/c1cccnc1)c1ccc(Br)cc1 do in these assays?
TRPC4 PAM: inactive; TRPC6 activator: inactive; TRPC4 block: inactive; TRPC4 act: inactive; TRPC6 inh: -6.03*; HEK293 MPD ctr: inactive; HEK293 MPD ctr 2: inactive; TRPC4 ctr mod: inactive; TRPC4 ctr inh 2: inactive; TRPC6 inh conf: inactive; TRPC6 act conf: inactive

Results for O=C(CSc1nnc(-c2cccs2)n1CC1CCCO1)N1CCCC1 (stereo unspecified) ?
TRPC4 PAM: inactive; TRPC6 activator: inactive; TRPC4 block: inactive; TRPC4 act: inactive; TRPC6 inh: inactive

How did Fc1ccc(-c2csc(-c3ccccn3)n2)cc1F do in these assays?
TRPC4 PAM: inactive; TRPC6 activator: inactive; TRPC4 block: inactive; TRPC4 act: inactive; TRPC6 inh: inactive

What do the screens show for `CN1CCN(C2Cc3cc(F)ccc3Sc3ccc(Cl)cc32)CC1` (stereo unspecified)?
TRPC4 PAM: inactive; TRPC6 activator: inactive; TRPC4 block: inactive; TRPC4 act: inactive; TRPC6 inh: -5.28*; HEK293 MPD ctr: inactive; HEK293 MPD ctr 2: inactive; TRPC4 ctr mod: 21.0%*; TRPC4 ctr inh 2: 47.0%*; TRPC6 inh conf: 48.5%*

What do the screens show for `Cc1nn(CCCC(=O)NCc2ccc(F)cc2)c(C)c1[N+](=O)[O-]`?
TRPC4 PAM: inactive; TRPC6 activator: inactive; TRPC4 block: inactive; TRPC4 act: inactive; TRPC6 inh: inactive

How did CN(C(=O)Cn1c(=O)oc2cc(S(=O)(=O)N3CCCC3)ccc21)C1CCCCC1 do in these assays?
TRPC4 PAM: inactive; TRPC6 activator: inactive; TRPC4 block: inactive; TRPC4 act: inactive; TRPC6 inh: inactive

What do the screens show for `NC(=S)N/N=C/c1ccc2c(c1)OCCO2`?
TRPC4 PAM: inactive; TRPC6 activator: inactive; TRPC4 block: inactive; TRPC4 act: inactive; TRPC6 inh: inactive

How did CC(=O)c1ccc(NC(=O)c2sc3nc(C)c(C)c(C)c3c2N)cc1 do in these assays?
TRPC4 PAM: inactive; TRPC6 activator: inactive; TRPC4 block: inactive; TRPC4 act: inactive; TRPC6 inh: inactive

What do the screens show for `Cc1nc2ccccc2n1S(=O)(=O)c1ccc(F)cc1`?
TRPC4 PAM: inactive; TRPC6 activator: inactive; TRPC4 block: inactive; TRPC4 act: inactive; TRPC6 inh: inactive

What do the screens show for `CCN(CC)c1ccc(/C=C2/C(=O)ON=C2C)cc1`?
TRPC4 PAM: inactive; TRPC6 activator: 12.9*; TRPC4 block: inactive; TRPC4 act: inactive; TRPC6 inh: inactive; HEK293 MPD ctr: 799.0%*; HEK293 MPD ctr 2: inactive; TRPC4 ctr mod: 59.0%*; TRPC4 ctr inh 2: inactive; TRPC6 inh conf: inactive; TRPC6 act conf: 133.0%*

What do the screens show for `COc1ccc(C2C(C(=O)N3CCN(C)CC3)c3cc(OC)c(OC)cc3C(=O)N2C)cc1` (stereo unspecified)?
TRPC4 PAM: inactive; TRPC6 activator: inactive; TRPC4 block: inactive; TRPC4 act: inactive; TRPC6 inh: inactive

How did CCOc1c(Cl)cc(CNC(C)(C)CC(C)(C)C)cc1OC do in these assays?
TRPC4 PAM: inactive; TRPC6 activator: inactive; TRPC4 block: inactive; TRPC4 act: inactive; TRPC6 inh: -5.14*; HEK293 MPD ctr: 175.5%*; HEK293 MPD ctr 2: 85.5%*; TRPC4 ctr mod: 36.5%*; TRPC4 ctr inh 2: 75.0%*; TRPC6 inh conf: 63.0%*

How did CC1=NOC(=O)/C1=C/c1ccc(N(C)C)cc1 do in these assays?
TRPC4 PAM: inactive; TRPC6 activator: inactive; TRPC4 block: inactive; TRPC4 act: inactive; TRPC6 inh: inactive

Results for COc1cc(/C=N/NC(=O)Cn2nc([N+](=O)[O-])cc2C)cc(Br)c1OCc1ccccc1 ?
TRPC4 PAM: inactive; TRPC6 activator: inactive; TRPC4 block: inactive; TRPC4 act: inactive; TRPC6 inh: -5.08*; HEK293 MPD ctr: inactive; HEK293 MPD ctr 2: inactive; TRPC4 ctr mod: inactive; TRPC4 ctr inh 2: inactive; TRPC6 inh conf: inactive; TRPC6 act conf: inactive

High-throughput results: PubChem, Johns Hopkins Ion Channel Center
